Among the data in ChEMBL document CHEMBL4190362, “Synthesis, biological evaluation and quantitative structure-active relationships of 1,3-thiazolidin-4-one derivatives. A promising chemical scaffold endowed with high antifungal potency and low cytotoxicity” (Eur J Med Chem, 2017) are MIC values, retold here.

The test system of one experiment is Staphylococcus aureus. The experiment is described as follows: Antibacterial activity against Staphylococcus aureus assessed as inhibition of microbial growth incubated for 18 to 22 hrs by broth microdilution method. Type of experiment: functional. The method, boiled down:
(§1)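 Broth microdilution in Mueller-Hinton II broth following NCCLS recommendations; compounds dissolved in DMSO.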
On the technique in general: Broth dilution looks for growth in wells or tubes with falling amounts of substance.

In a further experiment the test system is Staphylococcus warneri. The experiment is described as follows: Antibacterial activity against Staphylococcus warneri assessed as inhibition of microbial growth incubated for 18 to 22 hrs by broth microdilution method. Type of experiment: functional. The gist of the method:
as §1

The subject of a further experiment is Enterococcus faecalis. Nature of the experiment: Antibacterial activity against Streptococcus faecalis assessed as inhibition of microbial growth incubated for 18 to 22 hrs by broth microdilution method. Type of experiment: functional. The method, boiled down:
as §1

A further experiment has as its system Escherichia coli. The experiment is described as follows: Antibacterial activity against Escherichia coli assessed as inhibition of microbial growth incubated for 18 to 22 hrs by broth microdilution method. Type of experiment: functional. The gist of the method: as §1
For the next experiment, the system named is Proteus mirabilis. The experiment is described as follows: Antibacterial activity against Proteus mirabilis assessed as inhibition of microbial growth incubated for 18 to 22 hrs by broth microdilution method. Type of experiment: functional. The gist of the method:
as §1

The subject of another experiment is Enterobacter. Nature of the experiment: Antibacterial activity against Enterobacter spp. assessed as inhibition of microbial growth incubated for 18 to 22 hrs by broth microdilution method. The class given is functional. The method, boiled down:
as §1

Another experiment relates to Klebsiella oxytoca. The experiment is described as follows: Antibacterial activity against Klebsiella oxytoca assessed as inhibition of microbial growth incubated for 18 to 22 hrs by broth microdilution method. The class given is functional. The method, boiled down:
as §1

The test system of a further experiment is Candida albicans. Nature of the experiment: Antifungal activity against Candida albicans clinical isolates assessed as inhibition of microbial growth incubated for 24 hrs by broth microdilution method. Type of experiment: functional. The gist of the method: (§2)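 Twenty-two clinical Candida isolates (8 C. albicans, 4 C. glabrata, 3 C. tropicalis, 3 C. krusei, 2 C. parapsilosis, 2 C. sake) were identified by colony morphology and biochemistry and subcultured at 35 °C for purity. Compounds were dissolved in DMSO and tested by broth microdilution in Sabouraud dextrose broth per NCCLS/CLSI/EUCAST guidance. Values are geometric mean MIC per species (µg/mL).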

A further experiment relates to Nakaseomyces glabratus. Nature of the experiment: Antifungal activity against Candida glabrata clinical isolates assessed as inhibition of microbial growth incubated for 24 hrs by broth microdilution method. Type of experiment: functional. The gist of the method: as §2
Another experiment deals with Candida tropicalis. The experiment is described as follows: Antifungal activity against Candida tropicalis clinical isolates assessed as inhibition of microbial growth incubated for 24 hrs by broth microdilution method. Type of experiment: functional. The method, boiled down:
as §2

A further experiment relates to Pichia kudriavzevii. The experiment is described as follows: Antifungal activity against Candida krusei clinical isolates assessed as inhibition of microbial growth incubated for 24 hrs by broth microdilution method. The class given is functional. The gist of the method: as §2
The next experiment deals with Candida parapsilosis. Nature of the experiment: Antifungal activity against Candida parapsilosis clinical isolates assessed as inhibition of microbial growth incubated for 24 hrs by broth microdilution method. Particulars: Lodderomyces parapsilosis. Type of experiment: functional. The method, boiled down: as §2
The next experiment deals with [Candida] sake. Nature of the experiment: Antifungal activity against Candida sake clinical isolates assessed as inhibition of microbial growth incubated for 24 hrs by broth microdilution method. The class given is functional. As to conditions: Fermentozyma sake. The method, boiled down:
as §2

The test system of experiment [1] is Streptococcus alpha-hemolyticus (Streptococcus sp.). Nature of the experiment: Antibacterial activity against Streptococcus Streptococcus alpha hemolyticus assessed as inhibition of microbial growth incubated for 18 to 22 hrs by broth microdilution method.

Turning to `C/C(=N/N=C1\NC(=O)CS1)c1cccnc1`, the MIC with Staphylococcus aureus, with Staphylococcus warneri, with Enterococcus faecalis, in the experiment on Escherichia coli, in the experiment on Proteus mirabilis and in the experiment with Enterobacter was ≥ 256 µg/mL throughout. Further, the MIC (as a rule, the lowest concentration that inhibits growth of the organism) in the experiment on Klebsiella oxytoca is ≥ 256 µg/mL; in the experiment with Candida albicans, 256 µg/mL; in the experiment on Nakaseomyces glabratus, 256 µg/mL; with Candida tropicalis it was 256 µg/mL; with Pichia kudriavzevii it was 256 µg/mL; in the experiment with Candida parapsilosis, 256 µg/mL. Besides, the values for the MIC in experiment [Candida] sake and in experiment [1] were 256 µg/mL and ≥ 256 µg/mL, respectively.

For the molecule `O=C1CS/C(=N/N=C\c2ccncc2)N1`, the MIC with Staphylococcus aureus, in the experiment on Staphylococcus warneri, in the experiment with Enterococcus faecalis, in the experiment with Escherichia coli, in the experiment with Proteus mirabilis and in the experiment with Enterobacter was ≥ 256 µg/mL in each case. Also, the MIC in the experiment on Klebsiella oxytoca is ≥ 256 µg/mL; in the experiment on Candida albicans it was 256 µg/mL; with Nakaseomyces glabratus, 256 µg/mL; with Candida tropicalis, 256 µg/mL; in the experiment on Pichia kudriavzevii, 256 µg/mL; in the experiment on Candida parapsilosis it was 256 µg/mL. In addition, the MIC was 256 µg/mL in experiment [Candida] sake and ≥ 256 µg/mL in [1].

On to `O=C1CS/C(=N/N=C\c2c[nH]c3ccccc23)N1`, for which the MIC with Staphylococcus aureus, in the experiment with Staphylococcus warneri, with Enterococcus faecalis, in the experiment on Escherichia coli, in the experiment with Proteus mirabilis and with Enterobacter was ≥ 256 µg/mL in each case. Also, the MIC in the experiment with Klebsiella oxytoca was ≥ 256 µg/mL; in the experiment on Candida albicans it was 128 µg/mL; in the experiment on Nakaseomyces glabratus it was 16 µg/mL; with Candida tropicalis, 8 µg/mL; in the experiment on Pichia kudriavzevii it was 16 µg/mL; with Candida parapsilosis it was 256 µg/mL. In addition, the MIC is 256 µg/mL in experiment [Candida] sake and ≥ 256 µg/mL in experiment [1].

In the case of `O=C1CS/C(=N/N=C\c2ccc3c(c2)OCO3)N1`, the MIC in the experiment on Staphylococcus aureus, in the experiment with Staphylococcus warneri, in the experiment with Enterococcus faecalis, in the experiment on Escherichia coli, in the experiment on Proteus mirabilis and with Enterobacter was ≥ 256 µg/mL in each case. Besides, the MIC in the experiment with Klebsiella oxytoca was ≥ 256 µg/mL; in the experiment with Candida albicans it was 256 µg/mL; in the experiment with Nakaseomyces glabratus, 256 µg/mL; in the experiment with Candida tropicalis, 256 µg/mL; in the experiment on Pichia kudriavzevii, 256 µg/mL; in the experiment with Candida parapsilosis it was 256 µg/mL. Moreover, the MIC in experiment [Candida] sake was 256 µg/mL; in experiment [1], ≥ 256 µg/mL.

Turning to `O=C1CS/C(=N/N=C\c2cccc3ccccc23)N1`, the MIC with Staphylococcus aureus, with Staphylococcus warneri, in the experiment with Enterococcus faecalis, with Escherichia coli, in the experiment on Proteus mirabilis and in the experiment with Enterobacter was ≥ 256 µg/mL each time. The MIC was ≥ 256 µg/mL in the experiment on Klebsiella oxytoca; 256 µg/mL with Candida albicans; 256 µg/mL with Nakaseomyces glabratus; 256 µg/mL with Candida tropicalis; 256 µg/mL in the experiment on Pichia kudriavzevii; 256 µg/mL with Candida parapsilosis. Moreover, the MIC was 256 µg/mL in [Candida] sake and ≥ 256 µg/mL in experiment [1].

Regarding `C/C(=N/N=C1\NC(=O)CS1)c1ccc2ccccc2c1`, the MIC in the experiment on Staphylococcus aureus, in the experiment with Staphylococcus warneri, with Enterococcus faecalis, in the experiment on Escherichia coli, in the experiment with Proteus mirabilis and with Enterobacter was ≥ 256 µg/mL each time. Further, the MIC in the experiment on Klebsiella oxytoca is ≥ 256 µg/mL; in the experiment with Candida albicans, 32 µg/mL; in the experiment with Nakaseomyces glabratus it was 16 µg/mL; in the experiment on Candida tropicalis, 32 µg/mL; in the experiment on Pichia kudriavzevii, 16 µg/mL; in the experiment with Candida parapsilosis, 256 µg/mL. Further, the values for the MIC in experiment [Candida] sake and in [1] were 256 µg/mL and ≥ 256 µg/mL, respectively.

`C/C(=N/N=C1\NC(=O)CS1)c1cc2ccccc2oc1=O`: the MIC in the experiment on Staphylococcus aureus, in the experiment with Staphylococcus warneri, with Enterococcus faecalis, with Escherichia coli, with Proteus mirabilis and in the experiment on Enterobacter was ≥ 256 µg/mL throughout. The MIC with Klebsiella oxytoca is ≥ 256 µg/mL; in the experiment on Candida albicans, 256 µg/mL; in the experiment on Nakaseomyces glabratus, 16 µg/mL; with Candida tropicalis, 256 µg/mL; in the experiment with Pichia kudriavzevii, 256 µg/mL; in the experiment with Candida parapsilosis, 256 µg/mL. In addition, the MIC was 256 µg/mL in [Candida] sake and ≥ 256 µg/mL in experiment [1].

Consider `C/C(=N\N=C1/NC(=O)CS1)c1cc2ccccc2o1`, for which the MIC in the experiment on Staphylococcus aureus, in the experiment on Staphylococcus warneri, in the experiment on Enterococcus faecalis, in the experiment with Escherichia coli, with Proteus mirabilis and in the experiment with Enterobacter was ≥ 256 µg/mL throughout. The MIC in the experiment on Klebsiella oxytoca is ≥ 256 µg/mL; with Candida albicans it was 2 µg/mL; with Nakaseomyces glabratus, 8 µg/mL; in the experiment on Candida tropicalis, 2 µg/mL; with Pichia kudriavzevii it was 2 µg/mL; in the experiment on Candida parapsilosis, 2 µg/mL. Moreover, the minimal inhibitory concentration (MIC) is 2 µg/mL in experiment [Candida] sake and ≥ 256 µg/mL in experiment [1].

Turning to `C/C(=N/N=C1\NC(=O)CS1)c1cccc2ccccc12`, the MIC in the experiment on Staphylococcus aureus, with Staphylococcus warneri, with Enterococcus faecalis, with Escherichia coli, with Proteus mirabilis and with Enterobacter was ≥ 256 µg/mL in each case. Besides, the MIC was ≥ 256 µg/mL in the experiment on Klebsiella oxytoca; 2 µg/mL with Candida albicans; 2 µg/mL in the experiment on Nakaseomyces glabratus; 16 µg/mL in the experiment on Candida tropicalis; 16 µg/mL in the experiment on Pichia kudriavzevii; 2 µg/mL in the experiment on Candida parapsilosis. In addition, the MIC in [Candida] sake is 2 µg/mL; in experiment [1], ≥ 256 µg/mL.

On to `C/C(=N/N=C1\NC(=O)CS1)c1ccncc1`, for which the MIC in the experiment with Staphylococcus aureus, in the experiment on Staphylococcus warneri, in the experiment with Enterococcus faecalis, in the experiment on Escherichia coli, in the experiment with Proteus mirabilis and in the experiment with Enterobacter was ≥ 256 µg/mL throughout. The MIC is ≥ 256 µg/mL in the experiment with Klebsiella oxytoca; 16 µg/mL in the experiment on Candida albicans; 16 µg/mL with Nakaseomyces glabratus; 8 µg/mL in the experiment with Candida tropicalis; 16 µg/mL in the experiment on Pichia kudriavzevii; 256 µg/mL in the experiment on Candida parapsilosis. Besides, the MIC in [Candida] sake was 256 µg/mL; in experiment [1], ≥ 256 µg/mL.

In the case of `C/C(=N/N=C1\NC(=O)CS1)c1ccc2c(c1)OCCO2`, the MIC with Staphylococcus aureus, in the experiment with Staphylococcus warneri, with Enterococcus faecalis, in the experiment on Escherichia coli, in the experiment on Proteus mirabilis and with Enterobacter was ≥ 256 µg/mL each time. Also, the MIC in the experiment with Klebsiella oxytoca is ≥ 256 µg/mL; in the experiment on Candida albicans it was 4 µg/mL; in the experiment on Nakaseomyces glabratus, 4 µg/mL; in the experiment on Candida tropicalis, 4 µg/mL; in the experiment with Pichia kudriavzevii, 8 µg/mL; with Candida parapsilosis, 16 µg/mL. Besides, the results for the MIC in experiment [Candida] sake and in experiment [1] were 8 µg/mL and ≥ 256 µg/mL, respectively.

Regarding `C/C(=N/N=C1\NC(=O)CS1)c1c[nH]c2ccccc12`, the MIC in the experiment on Staphylococcus aureus, in the experiment with Staphylococcus warneri, in the experiment on Enterococcus faecalis, in the experiment with Escherichia coli, with Proteus mirabilis and in the experiment with Enterobacter was ≥ 256 µg/mL each time. Further, the MIC with Klebsiella oxytoca was ≥ 256 µg/mL; in the experiment on Candida albicans, 4 µg/mL; in the experiment with Nakaseomyces glabratus, 8 µg/mL; in the experiment with Candida tropicalis, 8 µg/mL; in the experiment on Pichia kudriavzevii it was 2 µg/mL; with Candida parapsilosis it was 4 µg/mL. Besides, the results for the minimum inhibitory concentration (MIC) in experiment [Candida] sake and in experiment [1] were 16 µg/mL and ≥ 256 µg/mL, respectively.
